In brackets after ≈: the same amount, converted by molar mass.
Legend:
[1] = tested on: Aeromonas allosaccharophila; test: Antimicrobial activity against Aeromonas allosaccharophila AL-1 expressing beta-lactamase PER6 by agar dilution method; format: functional
How it was run: (§1)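 The test organism was environmental isolate AL-1, recovered from Seine River water on MacConkey agar containing ceftazidime (2 μg/ml). It was identified by API 32GN and 16S rRNA gene sequencing. MICs were determined by agar dilution on Mueller-Hinton agar and interpreted by CLSI guidelines.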

Escherichia coli [2] = test: Antimicrobial activity against Escherichia coli DH10B harboring recombinant Aeromonas allosaccharophila AL-1 beta-lactamase PER6 by agar dilution method; format: functional; conditions: K-12 DH10B
Escherichia coli [3] = test: Antimicrobial activity against Escherichia coli DH10B harboring recombinant Aeromonas allosaccharophila AL-1 beta-lactamase PER1 by agar dilution method; format: functional; conditions: K-12 DH10B
Escherichia coli [4] = test: Antimicrobial activity against Escherichia coli DH10B harboring recombinant Aeromonas allosaccharophila AL-1 beta-lactamase PER2 by agar dilution method; format: functional; conditions: K-12 DH10B
Escherichia coli [5] = test: Antimicrobial activity against Escherichia coli DH10B by agar dilution method; format: functional; conditions: K-12 DH10B
How it was run: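 MICs measured by agar dilution on Mueller-Hinton agar plates, the method used for imipenem and imipenem combined with clavulanate; other MICs were obtained by Etest. Results were interpreted according to CLSI guidelines. Test strains were E. coli DH10B recombinants carrying cloned PER-1, PER-2 or PER-6 β-lactamase genes.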

[6] = tested on: Aeromonas allosaccharophila; test: Ratio of Kcat to Km for Aeromonas allosaccharophila AL-1 beta-lactamase PER2
[7] = tested on: Aeromonas allosaccharophila; test: Antimicrobial activity against Aeromonas allosaccharophila AL-1 expressing beta-lactamase PER6 by agar dilution method in presence of 4 ug/ml of clavulanic acid; format: functional; how it was run: as §1
[8] = substrate: CC(=O)OCC1=C(C(=O)O)N2C(=O)[C@@H](NC(=O)Cc3cccs3)[C@H]2SC1; test: (§2) Activity at Aeromonas allosaccharophila AL-1 beta-lactamase PER6
How it was run: (§3)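 PER-6 enzyme was purified from a crude extract of E. coli DH10B(pPER-6). Purification used cation exchange on S-Sepharose at pH 6.8, then anion exchange on Q-Sepharose at pH 8. Purity was >90% by SDS-PAGE. The purified enzyme was used for hydrolysis and inhibition measurements.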

[9] = substrate: CC(C)(O/N=C(\C(=O)N[C@@H]1C(=O)N2C(C(=O)[O-])=C(C[n+]3ccccc3)CS[C@H]12)c1csc(N)n1)C(=O)O; test: as §2; how it was run: as §3
[10] = substrate: CC1(C)S[C@@H]2[C@H](NC(=O)Cc3ccccc3)C(=O)N2[C@H]1C(=O)O; test: as §2; how it was run: as §3
[11] = substrate: CC1(C)S[C@@H]2[C@H](NC(=O)[C@H](C(=O)O)c3ccsc3)C(=O)N2[C@H]1C(=O)O; test: as §2; how it was run: as §3
[12] = substrate: CC1(C)S[C@@H]2[C@H](NC(=O)[C@H](N)c3ccccc3)C(=O)N2[C@H]1C(=O)O; test: as §2; how it was run: as §3
[13] = substrate: CCN1CCN(C(=O)N[C@@H](C(=O)N[C@@H]2C(=O)N3[C@@H]2SC(C)(C)[C@@H]3C(=O)O)c2ccccc2)C(=O)C1=O; test: as §2; how it was run: as §3
[14] = substrate: CO/N=C(\C(=O)N[C@@H]1C(=O)N2C(C(=O)O)=C(COC(C)=O)CS[C@H]12)c1csc(N)n1; test: as §2; how it was run: as §3
[15] = substrate: CO/N=C(\C(=O)N[C@@H]1C(=O)N2C(C(=O)[O-])=C(C[N+]3(C)CCCC3)CS[C@H]12)c1csc(N)n1; test: as §2; how it was run: as §3
[16] = substrate: CO/N=C(\C(=O)N[C@@H]1C(=O)N2C(C(=O)[O-])=C(C[n+]3cccc4c3CCC4)CS[C@H]12)c1csc(N)n1; test: as §2; how it was run: as §3
[17] = substrate: C[C@@H](O)[C@H]1C(=O)N2C(C(=O)O)=C(SCCNC=N)C[C@H]12; test: as §2; how it was run: as §3
[18] = substrate: C[C@@H](O)[C@H]1C(=O)N2C(C(=O)O)=C(S[C@@H]3CN[C@H](C(=O)N(C)C)C3)[C@H](C)[C@H]12; test: as §2; how it was run: as §3
[19] = substrate: C[C@@H](O)[C@H]1C(=O)N2C(C(=O)O)=C(S[C@@H]3CN[C@H](C(=O)Nc4cccc(C(=O)O)c4)C3)[C@H](C)[C@H]12; test: as §2; how it was run: as §3
[20] = substrate: C[C@H]1[C@H](NC(=O)/C(=N\OC(C)(C)C(=O)O)c2csc(N)n2)C(=O)N1S(=O)(=O)O; test: as §2; how it was run: as §3
[21] = substrate: CC(=O)OCC1=C(C(=O)O)N2C(=O)[C@@H](NC(=O)Cc3cccs3)[C@H]2SC1; test: (§4) Ratio of Kcat to Km for Aeromonas allosaccharophila AL-1 beta-lactamase PER6; how it was run: as §3
[22] = substrate: CC(C)(O/N=C(\C(=O)N[C@@H]1C(=O)N2C(C(=O)[O-])=C(C[n+]3ccccc3)CS[C@H]12)c1csc(N)n1)C(=O)O; test: as §4; how it was run: as §3
[23] = substrate: CC1(C)S[C@@H]2[C@H](NC(=O)Cc3ccccc3)C(=O)N2[C@H]1C(=O)O; test: as §4; how it was run: as §3
[24] = substrate: CC1(C)S[C@@H]2[C@H](NC(=O)[C@H](C(=O)O)c3ccsc3)C(=O)N2[C@H]1C(=O)O; test: as §4; how it was run: as §3
[25] = substrate: CC1(C)S[C@@H]2[C@H](NC(=O)[C@H](N)c3ccccc3)C(=O)N2[C@H]1C(=O)O; test: as §4; how it was run: as §3
[26] = substrate: CCN1CCN(C(=O)N[C@@H](C(=O)N[C@@H]2C(=O)N3[C@@H]2SC(C)(C)[C@@H]3C(=O)O)c2ccccc2)C(=O)C1=O; test: as §4; how it was run: as §3
[27] = substrate: CO/N=C(\C(=O)N[C@@H]1C(=O)N2C(C(=O)O)=C(COC(C)=O)CS[C@H]12)c1csc(N)n1; test: as §4; how it was run: as §3
[28] = substrate: CO/N=C(\C(=O)N[C@@H]1C(=O)N2C(C(=O)[O-])=C(C[N+]3(C)CCCC3)CS[C@H]12)c1csc(N)n1; test: as §4; how it was run: as §3
[29] = substrate: CO/N=C(\C(=O)N[C@@H]1C(=O)N2C(C(=O)[O-])=C(C[n+]3cccc4c3CCC4)CS[C@H]12)c1csc(N)n1; test: as §4; how it was run: as §3
[30] = substrate: C[C@@H](O)[C@H]1C(=O)N2C(C(=O)O)=C(SCCNC=N)C[C@H]12; test: as §4; how it was run: as §3
[31] = substrate: C[C@@H](O)[C@H]1C(=O)N2C(C(=O)O)=C(S[C@@H]3CN[C@H](C(=O)N(C)C)C3)[C@H](C)[C@H]12; test: as §4; how it was run: as §3
[32] = substrate: C[C@@H](O)[C@H]1C(=O)N2C(C(=O)O)=C(S[C@@H]3CN[C@H](C(=O)Nc4cccc(C(=O)O)c4)C3)[C@H](C)[C@H]12; test: as §4; how it was run: as §3
[33] = substrate: C[C@H]1[C@H](NC(=O)/C(=N\OC(C)(C)C(=O)O)c2csc(N)n2)C(=O)N1S(=O)(=O)O; test: as §4; how it was run: as §3

## CO/N=C(\C(=O)N[C@@H]1C(=O)N2C(C(=O)O)=C(COC(C)=O)CS[C@H]12)c1csc(N)n1 [CEFOTAXIME]
[1]
  MIC: 2 µg/mL (≈ 4.39 µM)
Escherichia coli [2]
  MIC: 64 µg/mL
Escherichia coli [3]
  MIC: 48 µg/mL
Escherichia coli [4]
  MIC: 64 µg/mL
Escherichia coli [5]
  MIC: 0.12 µg/mL (≈ 0.263 µM)
[6]
  kcat/Km: 760000 M⁻¹ s⁻¹

## C[C@H]1[C@H](NC(=O)/C(=N\OC(C)(C)C(=O)O)c2csc(N)n2)C(=O)N1S(=O)(=O)O [AZTREONAM]
[1]
  MIC: 1 µg/mL (≈ 2.3 µM)
Escherichia coli [2]
  MIC: > 256 µg/mL
Escherichia coli [3]
  MIC: > 256 µg/mL
Escherichia coli [4]
  MIC: > 256 µg/mL
[6]
  kcat/Km: 120000 M⁻¹ s⁻¹

## CO[C@@]1(NC(=O)C(C(=O)O)c2ccc(O)cc2)C(=O)N2C(C(=O)O)=C(CSc3nnnn3C)CO[C@@H]21 (stereo partly specified) [MOXALACTAM]
[1]
  MIC: < 0.06 µg/mL
Escherichia coli [2]
  MIC: 2 µg/mL
Escherichia coli [3]
  MIC: 1 µg/mL
Escherichia coli [4]
  MIC: 0.5 µg/mL
Escherichia coli [5]
  MIC: 0.12 µg/mL (≈ 0.231 µM)

## C[C@@H](O)[C@H]1C(=O)N2C(C(=O)O)=C(SCCNC=N)C[C@H]12 [IMIPENEM ANHYDROUS]
[1]
  MIC: 1 µg/mL (≈ 3.34 µM)
[7]
  MIC: 0.5 µg/mL
[6]
  kcat/Km: < 10000 M⁻¹ s⁻¹

## CC1(C)S[C@@H]2[C@H](NC(=O)Cc3ccccc3)C(=O)N2[C@H]1C(=O)O
[6]
  kcat/Km: 120000 M⁻¹ s⁻¹

## C[C@@H](O)[C@H]1C(=O)N2C(C(=O)O)=C(S[C@@H]3CN[C@H](C(=O)N(C)C)C3)[C@H](C)[C@H]12 [MEROPENEM]
[1]
  MIC: 0.06 µg/mL (≈ 0.156 µM)
Escherichia coli [3]
  MIC: 0.03 µg/mL
Escherichia coli [4]
  MIC: 0.03 µg/mL
Escherichia coli [5]
  MIC: 0.06 µg/mL (≈ 0.156 µM)

## C[C@@H](O)[C@H]1C(=O)N2C(C(=O)O)=C(S[C@@H]3CN[C@H](C(=O)Nc4cccc(C(=O)O)c4)C3)[C@H](C)[C@H]12
[1]
  MIC: 0.5 µg/mL (≈ 1.05 µM)
Escherichia coli [5]
  MIC: < 0.03 µg/mL

## CC(C)(O/N=C(\C(=O)N[C@@H]1C(=O)N2C(C(=O)[O-])=C(C[n+]3ccccc3)CS[C@H]12)c1csc(N)n1)C(=O)O [CEFTAZIDIME]
[1]
  MIC: 128 µg/mL (≈ 234 µM)
Escherichia coli [2]
  MIC: > 256 µg/mL
Escherichia coli [3]
  MIC: > 256 µg/mL
Escherichia coli [4]
  MIC: > 256 µg/mL
Escherichia coli [5]
  MIC: 0.5 µg/mL (≈ 0.915 µM)
[6]
  kcat/Km: 430000 M⁻¹ s⁻¹

B1: Extended-spectrum beta-lactamase PER-6 (Aeromonas allosaccharophila), D5HSX5 (protein)
chain: MNVIAKGVFTTTALLMLSLSSWVVSAQSPLLKEQIETIVTGKKATVGVAVWGPDDLEPLLVNPFEKFPMQSVFKMHLAMLVLHQVDQGKLDLNKTVAVNRAAVLQNTWSPMMKDHQGDEFTVTVQQLLQYSVSHSDNVACDLLFELVGGPAALHAYIQSLGIKETEVVANEAQMHADDQVQYKNWTSMKAAAQLLRKFEQKKQLSETSQALLWKWMVETTTGPQRLKGLLPAGTVVAHKTGTSGVRAGKTAATNDIGVIMLPDGRPLLVAVFVKDSAESARTNEAIIAQVAQAAYQFELKKLSAVSPD
[8]
  Km: 55 µM
  kcat: 8 s⁻¹
[9]
  Km: 1000 µM
  kcat: 12 s⁻¹
[10]
  Km: 200 µM
  kcat: 5 s⁻¹
[11]
  Km: 9 µM
  kcat: 0.4 s⁻¹
[12]
  Km: 20 µM
  kcat: 1 s⁻¹
[13]
  Km: 4 µM
  kcat: 0.1 s⁻¹
[14]
  Km: 900 µM
  kcat: 40 s⁻¹
[15]
  Km: 2000 µM
  kcat: 10 s⁻¹
[16]
  Km: 1500 µM
  kcat: 12 s⁻¹
[17]
  Km: 1.5 µM
  kcat: 0.006 s⁻¹
[18]
  Km: 10 µM
  kcat: 0.004 s⁻¹
[19]
  Km: 7 µM
  kcat: 0.002 s⁻¹
[20]
  Km: 40 µM
  kcat: 3 s⁻¹
[21]
  kcat/Km: 145000 M⁻¹ s⁻¹
[22]
  kcat/Km: 1e+07 M⁻¹ s⁻¹
[23]
  kcat/Km: 25000 M⁻¹ s⁻¹
[24]
  kcat/Km: 50000 M⁻¹ s⁻¹
[25]
  kcat/Km: 50000 M⁻¹ s⁻¹
[26]
  kcat/Km: 25000 M⁻¹ s⁻¹
[27]
  kcat/Km: 45000 M⁻¹ s⁻¹
[28]
  kcat/Km: 5000 M⁻¹ s⁻¹
[29]
  kcat/Km: 8000 M⁻¹ s⁻¹
[30]
  kcat/Km: 4000 M⁻¹ s⁻¹
[31]
  kcat/Km: 400 M⁻¹ s⁻¹
[32]
  kcat/Km: 300 M⁻¹ s⁻¹
[33]
  kcat/Km: 7.5e+07 M⁻¹ s⁻¹
